SENP1 inh: SENP1 (human) catalytic domain inhibition. inhibition, % at 10 µM. Q9P0U3. AID 624204. hit rate 0.21% among 360,000. recombinant SENP1 catalytic domain, CyPet-SUMO1-YPet FRET cleavage;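 active means inhibition at least 30% at 10 µM, raw YFP signal under a set limit, fluorescence ratio 0.5 to 1.5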;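 further: 0% = enzyme with DMSO and 100% = no enzyme wells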
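system = hSENP1 catalytic domain, recombinant | reagent = SFCypet-SUMO1-SFYpet substrate at 25 nM | doses = one dose per compound, 10 µM, 0.5% DMSO | incubation = enzyme reaction for 50 min at room temperature, dark | measured by = FRET, CFP and YFP emission | controls = no-enzyme low, enzyme-DMSO high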
UCH37 inh: blocks the human deubiquitinase UCH37; purified proteasome/UCH37, Ub-AMC cleavage fluorescence; inhibition, % (test concentration not listed); hit rate 0.33% among 330,000;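 active means mean inhibition over replicate wells above about 20%, limit read from the data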;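 further: 0% = compound-free wells with enzyme and 100% = wells lacking proteasome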
Target sequence (Q9Y5K5 whole entry, looked up): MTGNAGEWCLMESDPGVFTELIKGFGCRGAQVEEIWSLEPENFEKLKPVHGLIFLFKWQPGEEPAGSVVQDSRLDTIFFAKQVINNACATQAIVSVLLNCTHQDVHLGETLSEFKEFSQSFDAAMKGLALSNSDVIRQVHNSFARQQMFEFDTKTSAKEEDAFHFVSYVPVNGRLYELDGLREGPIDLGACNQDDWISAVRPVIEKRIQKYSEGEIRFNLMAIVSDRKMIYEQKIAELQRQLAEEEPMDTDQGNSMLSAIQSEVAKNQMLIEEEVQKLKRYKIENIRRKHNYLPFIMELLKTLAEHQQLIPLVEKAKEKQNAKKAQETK
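Material: Human UCH37 enzyme supplied as purified proteasome complex | Schedule: 30 min compound-proteasome preincubation then 25 min substrate reaction, room temperature | Detection: AMC fluorescence from Ub-AMC cleavage, excitation 355 nm, emission 460 nm | Benchmarks: Wells without proteasome as full block, compound-free enzyme plus substrate as uninhibited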
GRIN3A LBD mod: modulators (binders) of human NR3A ligand-binding domain. NR3A LBD differential scanning fluorimetry, Tm shift; 0% = protein alone, 100% = glycine-bound protein. Tm shift relative to glycine control, % at 25 µM. hit rate 2.5% among 340,000;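 active means melting temperature shift of at least 10% of the positive control shift, at one fixed dose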
NadD block: inhibitors of Staphylococcus aureus NadD; purified NadD enzyme, colorimetric absorbance read-out; AID 602399; inhibition, % at 20 µM; hit rate 0.78% among 360,000; in the data active means inhibition above about 26%
ATG4B inh: blocks human ATG4B protease cleavage of LC3 substrate | ATG4B cleavage of LC3-PLA2, NBD-HPC fluorescence, 1 h | Q9Y4P1 | hit rate 0.51% among 340,000 | inhibition, % at 8.33 µM; in the data active means inhibition above about 40%
ATG4B confirm: ATG4B (human) inhibition, single-dose confirmed | shares compounds with ATG4B inh | ATG4B protease fluorescent substrate cleavage assay | inhibition, % at 8.33 µM | hit rate 92% among 320 | AID 504757; in the data active means inhibition above about 39%
PLA2 ctr: inhibits human PLA2, flagging false ATG4B inhibitors. shares compounds with ATG4B inh. purified PLA2, NBD-C6-HPC fluorescence, 45 min. inhibition, % at 8.33 µM. hit rate 66% among 1,600; in the data active means inhibition above about 50%
Target sequence (P04054 whole entry, looked up): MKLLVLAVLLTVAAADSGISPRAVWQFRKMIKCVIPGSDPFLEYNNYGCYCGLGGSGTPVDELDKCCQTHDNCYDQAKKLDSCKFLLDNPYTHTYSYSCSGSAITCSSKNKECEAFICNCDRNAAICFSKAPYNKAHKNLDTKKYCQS
* hit, by the source's call; . = not tested or not shown. The list is not random: actives were taken first. Their share in the collection is about 3.6%.

SMILES	SENP1 inh	UCH37 inh	GRIN3A LBD mod	NadD block	ATG4B inh	PLA2 ctr	others
O=C(Nc1cc(-c2ccccc2)sc1C(=O)O)c1cccc(F)c1	-2	.	3	-3	93*	91*
COc1cc(C=NN=C(N)c2nonc2N)cc(OC)c1O	.	11	.	.	.	.
Cc1nn(C)c(C)c1C=NNC(=O)C(C)(C)Oc1ccc(Cl)cc1	.	3	.	.	.	.
Cc1nc2c(C(=O)NCCC(C)C)c[nH]n2c(=O)c1Cc1ccccc1F	-1	-4	-28	30*	51*	63*
COc1ccc(Br)cc1C=NNC(=O)CNC(=O)c1cccnc1	.	-4	.	.	.	.
O=C(NN=Cc1cccnc1)c1ccco1	.	2	.	.	.	.
COc1cc(C=NNC(N)=O)ccc1OCC(=O)Nc1cc(C)c(C)cc1Br	.	3	.	.	.	.
CCc1ccc(S(=O)(=O)NN=C(C)c2ccncc2)cc1	.	3	.	.	.	.
Cc1ccc(C=Nn2c(-c3ccccc3)n[nH]c2=S)cc1	.	1	.	.	.	.
O=C(/C=C/c1ccco1)Nc1ccc(C(=O)N2CCOCC2)cc1	0	13	-1	0	2	.
COC(=O)c1c(NC(=O)C2Cc3ccccc3C(=O)O2)sc2c1CCCC2 (configuration not stated)	-1	1	0	6	49*	29	ATG4B confirm=83*
CCC(=NNC(=O)C1CCCC1)c1cccc(Br)c1	.	1	.	.	.	.
CCc1ccc(Oc2nnnn2-c2ccc(C(N)=O)cc2)cc1	0	0	0	-7	60*	91*
O=C1C(=C(I)I)c2ccccc2-c2ccccc21	-3	.	1	20	61*	-11	ATG4B confirm=57*
COc1ccc(CNc2ccc(-c3ccccc3OC)nn2)cc1	1	3	0	10	48*	3
Cc1noc(/C=C/c2ccco2)c1S(=O)(=O)N1CCC(C(=O)N2CCc3ccccc3C2)CC1	4	6	-3	47*	73*	75*
O=C1NN(c2ccccc2)C(=O)/C1=C/c1ccc(Sc2cccc3ccccc23)o1	-1	8	-5	4	44*	32	ATG4B confirm=51*
O=C(NCc1ccc(F)cc1)Nc1cccc(Cl)c1	1	4	-5	-4	67*	73*
O=C1CCCC2=C1C1(CCCCC1)N=C(Nc1nc3ccccc3o1)N2	1	-9	-2	2	66*	76*
Cc1ccsc1/C=C1\CCc2ccccc2C1=O	0	2	1	-5	46*	68*
CCOC(=O)CSc1nc2ccccc2c(=O)n1C1CCCC1	1	3	0	-12	44*	65*
Cc1c(Cl)c([N+](=O)[O-])nn1CCCC(=O)N(Cc1ccccc1)Cc1ccccc1	2	3	-8	-9	52*	60*
COc1ccccc1NS(=O)(=O)c1cccc(NC(=O)Nc2cccc(Cl)c2)c1	2	3	23*	4	44*	59*
CC(/C=C/c1ccccc1)=NNC(=O)C(O)c1ccccc1 (configuration not stated)	.	0	.	.	.	.
O=C(NC(=O)c1ccccc1)Nc1ccc(-c2cnco2)cc1	-4	-1	-5	-7	-10	.
SMILES	SENP1 inh	UCH37 inh	GRIN3A LBD mod	NadD block	ATG4B inh	PLA2 ctr	others
ON=C1CCCc2oc3c(c21)CCCC3	.	4	.	.	.	.
CC(=NN=c1sc2ccccc2n1C)c1ccccn1	.	7	.	.	.	.
FC(F)(F)c1ccccc1C=Nn1c(C2CCCCC2)n[nH]c1=S	.	7	.	.	.	.
O=[N+]([O-])c1ccc(Cl)c(-c2ccc(/C=N/n3cnnc3)o2)c1	2	.	1	1	-4	.
COc1ccccc1C=NNC(=O)c1ccc(Br)cc1	.	2	.	.	.	.
COc1cc(-c2nnc(SCc3c(F)cccc3Cl)o2)cc(OC)c1OC	2	0	0	-13	42*	57*
COC(=O)c1ccc(CSc2nc3ccccc3c(=O)n2-c2ccccc2)o1	3	-1	1	3	65*	73*
Cc1ccnc(NC(=O)c2cccc(S(=O)(=O)N3CCN(c4ccccc4)CC3)c2)c1	-2	1	.	-1	-4	.
COc1ccc(C=NNc2nncc3ccccc23)cc1	.	6	.	.	.	.
Cc1cc(N/N=C/c2cccc(Cl)c2)nc(NCc2ccccc2)n1	0	.	15*	4	76*	84*
Cc1ccc2[nH]c(=O)c(CN(Cc3ccc4c(c3)OCO4)Cc3nnnn3Cc3ccco3)cc2c1	-19	1	-1	16	2	.
COc1ccc2c(c1)[C@@H]1[C@H](CO2)[C@H](c2ccccc2)[C@]2(C)C(=O)Nc3ccc(C)cc3C(=O)N12	-3	3	-6	7	46*	71*
O=[N+]([O-])c1ccc2c(c1)-c1ccccc1C2=NO	5	.	0	-3	-8	.
Cc1cnc(C(=O)Nc2cccc3ncccc23)cn1	-3	2	1	-1	-2	.
Cc1ccc(-c2nc(Nc3ccc(N4CCOCC4)cc3)c3ccccc3n2)cc1	3	.	7	7	-4	.
Cc1ccc(-c2nnc(SCC(=O)NN=Cc3ccc(C)s3)n2-c2ccc(C)cc2)cc1	.	-1	.	.	.	.
CCSc1nncn1N=Cc1ccc(OC)c(OC)c1	.	0	.	.	.	.
COc1ccccc1NC(=O)CC1C(=O)NCCN1C(=O)Nc1ccc(Cl)c(Cl)c1 (configuration not stated)	4	2	12*	-5	-17	.
O=C(NCc1cccc(C(F)(F)F)c1)N1CCN(C(=O)c2ccccc2)CC1	0	6	1	-4	56*	61*
Cc1ccc(NC(=S)Nc2ccc(Cl)c(Cl)c2)c(OC(F)F)c1	-2	2	15*	0	53*	61*
O=C(O)c1ccccc1N=NC(=NNc1cc(S(=O)(=O)O)ccc1O)c1ccccc1	.	20	.	.	.	.
CC(CC(=O)Nc1ccc2c(c1)OCCO2)=NNC(=O)COc1cccc(C)c1	.	0	.	.	.	.
COCc1ccc(C(=O)N2CCCC(Nc3ccc(C(C)C)cc3)C2)o1 (configuration not stated)	1	4	2	-2	53*	59*
S=C(NCc1ccccc1)NC1CCCc2ccccc21 (configuration not stated)	1	2	-10	-3	78*	78*
